Measured values from article PMC11447854 (ACS Omega, 2024).

How the values were obtained:
rhCOX-2 = biological target: T1, rhCOX-2 (Homo sapiens, UniProt P35354); experiment: COX-2 enzyme-based activity test; type: biochemical
T1 sequence (P35354 18-604): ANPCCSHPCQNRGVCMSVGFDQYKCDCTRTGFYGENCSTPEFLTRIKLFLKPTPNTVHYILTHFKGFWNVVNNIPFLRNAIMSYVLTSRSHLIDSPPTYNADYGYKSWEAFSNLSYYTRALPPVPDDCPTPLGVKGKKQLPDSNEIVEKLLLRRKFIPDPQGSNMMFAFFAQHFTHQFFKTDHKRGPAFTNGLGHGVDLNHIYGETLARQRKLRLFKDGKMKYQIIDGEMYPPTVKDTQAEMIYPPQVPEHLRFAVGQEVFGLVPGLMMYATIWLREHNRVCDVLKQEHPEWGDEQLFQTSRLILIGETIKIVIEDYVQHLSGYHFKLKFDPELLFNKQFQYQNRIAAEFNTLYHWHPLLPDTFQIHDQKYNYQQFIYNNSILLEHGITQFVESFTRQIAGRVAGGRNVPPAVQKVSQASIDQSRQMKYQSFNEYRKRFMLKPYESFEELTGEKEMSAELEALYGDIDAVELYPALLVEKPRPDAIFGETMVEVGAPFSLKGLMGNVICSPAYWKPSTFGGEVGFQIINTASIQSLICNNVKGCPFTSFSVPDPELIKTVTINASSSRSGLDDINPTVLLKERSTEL

HEK293 cells = experiment: CCK8 proliferation inhibition assay, HEK293 normal cells; type: cell-based, human; details: for IC50: Homo sapiens, HEK293, read-out: cell-based IC50 (HEK293, μM); for SI = IC50(HEK293)/IC50(HeLa): fold selectivity for cancer cells (HeLa) over normal cells (HEK293)
Method in brief: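 HEK293 and HeLa cells were seeded at 5000 cells/well and grown 24 h at 37 °C, 5% CO2. They were then exposed 24 h to test compound at 1.0–10.0 mg/L in serum-free medium, alongside untreated, DMSO-solvent and gefitinib controls. After a PBS wash and 3 h with CCK8, […]. IC50 came from inhibition relative to control. SI = IC50(HEK293)/IC50(HeLa).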

HeLa cells = experiment: cells; type: cell-based, human; details: for activity improvement compared to gefitinib (fold): HeLa cells, IC50 versus commercial drug gefitinib; for IC50: Homo sapiens, HeLa, 24 h, read-out: cell-based IC50 (HeLa, μM); for F, activity fold compared to hit compounds, F = IC50(Hit)/IC50(Lead): from HeLa IC50, hit = 6a, 7a or 8a of the same series

SMILES	IC50 (rhCOX-2)	IC50 (HeLa cells)	F, activity fold compared to hit compounds, F = IC50(Hit)/IC50(Lead) (HeLa cells)	IC50 (HEK293 cells)	SI = IC50(HEK293)/IC50(HeLa) (HEK293 cells)	activity improvement compared to gefitinib (fold) (HeLa cells)
C/C(=N\NC(=O)C(C)c1ccc(CC(C)C)cc1)c1cc2cc(Br)cc(Br)c2oc1=O (centres unmarked) [6c, (E)-N′-(1-(6,8-Dibromo-2-oxo-2H-chromen-3-yl)ethylidene)-2-(4-isobutylphenyl)propanehydrazide]	2.67 µM	0.606 µM	7.61	32.2 µM	53.18	approximately 10 fold
C/C(=N\NC(=O)C(C)c1ccc(CC(C)C)cc1)c1cc2cc(Cl)ccc2oc1=O (centres unmarked) [6g, (E)-N′-(1-(6-Chloro-2-oxo-2H-chromen-3-yl)ethylidene)-2-(4-isobutylphenyl)propanehydrazide]		2.56 µM	1.80			
Cc1ccc2oc(=O)c(-c3nnc(C(C)c4ccc(CC(C)C)cc4)o3)cc2c1 (centres unmarked) [8f, 3-(5-(1-(4-Isobutylphenyl)ethyl)-1,3,4-oxadiazol-2-yl)-6-methyl-2H-chromen-2-one]		42.3 µM	0.11			
C/C(=N\NC(=O)C(C)c1ccc(CC(C)C)cc1)c1cc2cc(Cl)cc(Cl)c2oc1=O (centres unmarked) [6f, (E)-N′-(1-(6,8-Dichloro-2-oxo-2H-chromen-3-yl)ethylidene)-2-(4-isobutylphenyl)propanehydrazide]	1.51 µM	4.34 µM	1.06			
CC(C)Cc1ccc(C(C)C(=O)O)cc1 (centres unmarked) [ibuprofen, reference compound]		> 200 µM				
CC(C)Cc1ccc(C(C)c2nnc(-c3cc4ccccc4oc3=O)o2)cc1 (centres unmarked) [8a, 3-(5-(1-(4-Isobutylphenyl)ethyl)-1,3,4-oxadiazol-2-yl)-2H-chromen-2-one]		4.66 µM	1.00			
CC(C)Cc1ccc(C(C)c2nnc(-c3cc4cc(F)ccc4oc3=O)o2)cc1 (centres unmarked) [8b, 6-Fluoro-3-(5-(1-(4-isobutylphenyl)ethyl)-1,3,4-oxadiazol-2-yl)-2H-chromen-2-one]		122 µM	0.04			
CC(C)Cc1ccc(C(C)c2nnc(-c3cc4cc(Cl)cc(Cl)c4oc3=O)o2)cc1 (centres unmarked) [8d, 6,8-Dichloro-3-(5-(1-(4-isobutylphenyl)ethyl)-1,3,4-oxadiazol-2-yl)-2H-chromen-2-one]		> 200 µM				
CC(C)Cc1ccc(C(C)c2nnc(-c3cc4cc(Br)cc(Br)c4oc3=O)o2)cc1 (centres unmarked) [8e, 6,8-Dibromo-3-(5-(1-(4-isobutylphenyl)ethyl)-1,3,4-oxadiazol-2-yl)-2H-chromen-2-one]		> 200 µM				
CC(C)Cc1ccc(C(C)c2nnc(-c3cc4cc(Cl)ccc4oc3=O)o2)cc1 (centres unmarked) [8c, 6-Chloro-3-(5-(1-(4-isobutylphenyl)ethyl)-1,3,4-oxadiazol-2-yl)-2H-chromen-2-one]		82.2 µM	0.06			

More lines, main results first:

IC50 (rhCOX-2)	IC50 (HeLa cells)	F, activity fold compared to hit compounds, F = IC50(Hit)/IC50(Lead) (HeLa cells)	SMILES	IC50 (HEK293 cells)	SI = IC50(HEK293)/IC50(HeLa) (HEK293 cells)	activity improvement compared to gefitinib (fold) (HeLa cells)
	0.889 µM	5.18	CC(C)Cc1ccc(C(C)C(=O)NNC(=O)c2cc3cc(Br)cc(Br)c3oc2=O)cc1 (centres unmarked) [7h, 6,8-Dibromo-N′-(2-(4-isobutylphenyl)propanoyl)-2-oxo-2H-chromene-3-carbohydrazide]			
1.04 µM	6.65 µM	0.69	C/C(=N\NC(=O)C(C)c1ccc(CC(C)C)cc1)c1cc2ccc(O)cc2oc1=O (centres unmarked) [6d, (E)-N′-(1-(7-Hydroxy-2-oxo-2H-chromen-3-yl)ethylidene)-2-(4-isobutylphenyl)propanehydrazide]			
0.982 µM	6.25 µM	0.74	CC(C)Cc1ccc(C(C)C(=O)NNC(=O)c2cc3cc([N+](=O)[O-])ccc3oc2=O)cc1 (centres unmarked) [7f, N′-(2-(4-Isobutylphenyl)propanoyl)-6-nitro-2-oxo-2H-chromene-3-carbohydrazide]			
	0.783 µM	5.89	CC(C)Cc1ccc(C(C)C(=O)NNC(=O)c2cc3cc(Cl)cc(Cl)c3oc2=O)cc1 (centres unmarked) [7g, 6,8-Dichloro-N′-(2-(4-isobutylphenyl)propanoyl)-2-oxo-2H-chromene-3-carbohydrazide]	20 µM	25.49	approximately 10 fold
	2.59 µM	1.78	C/C(=N\NC(=O)C(C)c1ccc(CC(C)C)cc1)c1cc2cc(F)ccc2oc1=O (centres unmarked) [6b, (E)-N′-(1-(6-Fluoro-2-oxo-2H-chromen-3-yl)ethylidene)-2-(4-isobutylphenyl)propanehydrazide]			
0.294 µM	3.68 µM	1.25	CC(C)Cc1ccc(C(C)C(=O)NNC(=O)c2cc3cc(F)ccc3oc2=O)cc1 (centres unmarked) [7e, 6-Fluoro-N′-(2-(4-isobutylphenyl)propanoyl)-2-oxo-2H-chromene-3-carbohydrazide]			
2.82 µM	4.61 µM	1.00	CC(C)Cc1ccc(C(C)C(=O)NNC(=O)c2cc3ccccc3oc2=O)cc1 (centres unmarked) [7a, N′-(2-(4-Isobutylphenyl)propanoyl)-2-oxo-2H-chromene-3-carbohydrazide]			
	2.19 µM	2.11	C/C(=N\NC(=O)C(C)c1ccc(CC(C)C)cc1)c1cc2cc(C)ccc2oc1=O (centres unmarked) [6e, (E)-2-(4-Isobutylphenyl)-N′-(1-(6-methyl-2-oxo-2H-chromen-3-yl)ethylidene)propanehydrazide]			
	4.64 µM	1.00	C/C(=N\NC(=O)C(C)c1ccc(CC(C)C)cc1)c1cc2ccccc2oc1=O (centres unmarked) [6a, (E)-2-(4-Isobutylphenyl)-N′-(1-(2-oxo-2H-chromen-3-yl)ethylidene)propanehydrazide]			
	8.92 µM	0.52	CC(C)Cc1ccc(C(C)C(=O)NNC(=O)c2cc3ccc(O)cc3oc2=O)cc1 (centres unmarked) [7c, 7-Hydroxy-N′-(2-(4-isobutylphenyl)propanoyl)-2-oxo-2H-chromene-3-carbohydrazide]			
	42.7 µM	0.11	Cc1ccc2oc(=O)c(C(=O)NNC(=O)C(C)c3ccc(CC(C)C)cc3)cc2c1 (centres unmarked) [7b, N′-(2-(4-Isobutylphenyl)propanoyl)-6-methyl-2-oxo-2H-chromene-3-carbohydrazide]			
	137 µM	0.03	CC(C)Cc1ccc(C(C)C(=O)NNC(=O)c2cc3cc(Cl)ccc3oc2=O)cc1 (centres unmarked) [7d, 6-Chloro-N′-(2-(4-isobutylphenyl)propanoyl)-2-oxo-2H-chromene-3-carbohydrazide]			
